Compound activity as filed in PubChem BioAssay.
The full list was thinned out, with hits kept by preference.
UPR XBP1 act: activators of adaptive XBP1 UPR arm, primary screen, cell-based, CHO-XBP1 luciferase reporter, luminescence, uHTS; IRE1-XBP1 UPR activation; percent of tunicamycin response, DMSO as zero; activation, % at 20 µM; 330,000 tested, 0.33% active;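 active = versus positive control, 20 µM dose yields 30% or more activation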;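 also: 100% = tunicamycin at 10 µg/mL and 0% = DMSO only wells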
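Material – CHO cell line with stable XBP1 luciferase reporter · Buffer or medium – F12 plus 10% FBS · Compound – single point, 20 µM final compound, 1% DMSO · Schedule – 16-18 h cell attachment at 37 °C, then 6 h compound exposure · Signal – Steady-Glo luminescence read · Benchmarks – high control tunicamycin 10 µg/mL final, low control DMSO vehicle only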
CHOP inh: inhibitors of CHOP promoter induction, primary screen, cell-based, unfolded protein response, luciferase reporter; CHO-K1 CHOP-promoter luciferase, tunicamycin-induced, 15-18 h; inhibition, % at 10 µM; 220,000 tested, 3.8% active; AID 2732, 2010;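 active = compounds that reduced the stress-induced luciferase reporter signal by more than about 70% of percent inhibition, limit read from the data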;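 also: 0% = tunicamycin plus vehicle and 100% = wells without tunicamycin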
UCH37 DUB inh: inhibitors of human UCH37 deubiquitinase, primary screen, biochemical, Ub-AMC cleavage, fluorescence | purified proteasome/UCH37 | Ubiquitin carboxyl-terminal hydrolase isozyme L5 (Homo sapiens), Q9Y5K5 | inhibition, % (concentration not given with the values) | 330,000 tested, 0.33% active | AID 588478, 2011;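 active = mean inhibition over replicate wells above about 20%, limit read from the data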;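 also: 0% = compound-free wells with enzyme and 100% = wells lacking proteasome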
Target sequence (Q9Y5K5 whole entry, looked up): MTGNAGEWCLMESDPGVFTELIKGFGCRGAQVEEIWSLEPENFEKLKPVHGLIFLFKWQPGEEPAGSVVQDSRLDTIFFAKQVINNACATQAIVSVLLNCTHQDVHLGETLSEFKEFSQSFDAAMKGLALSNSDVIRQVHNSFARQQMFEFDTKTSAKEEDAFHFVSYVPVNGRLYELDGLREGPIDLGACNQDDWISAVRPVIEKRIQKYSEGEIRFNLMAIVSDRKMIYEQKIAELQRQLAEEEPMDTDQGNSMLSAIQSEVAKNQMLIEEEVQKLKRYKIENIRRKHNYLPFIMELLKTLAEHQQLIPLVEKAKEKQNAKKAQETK
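system = Proteasome-associated human UCH37 deubiquitinase | amount = 0.15 nM proteasome as dispensed | medium = pH 7.4 Tris-HCl (50 mM) with ovalbumin, ATP-MgCl2, DTT | incubation = 30 min preincubation with enzyme, 25 min cleavage at room temperature | detection = AMC fluorescence 355/460 nm | read-out basis = percent inhibition | controls = no-proteasome and no-compound wells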
Fh CTSL1 inh: Fasciola hepatica cathepsin L1 inhibitors, primary screen, counter-screen for PFM18AAP inhibitor project, biochemical, QFRET, fluorogenic peptide substrate; inhibition, % at 5.96 µM; 300,000 tested, 0.49% active; recombinant F. hepatica cathepsin L1, Z-Leu-Arg-MCA fluorescence;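 active = inhibition above the mean of all tested compounds plus 3 SD, set per screening campaign, cut at about 17% in these data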;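 also: 0% = plate median of test compound wells and 100% = 1 µM Z-Phe-Ala-diazomethylketone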
CHOP UPR activ: activators of apoptotic CHOP UPR arm, primary screen, cell-based, CHO-CHOP luciferase reporter, luminescence, uHTS | 330,000 tested, 0.34% active | UPR activation; percent of tunicamycin response over DMSO baseline | activation, % at 10 µM | AID 449763, 2010;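 active = at 10 µM dose, activation of 40% or more, normalized to positive control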;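 also: 100% = tunicamycin at 10 µg/mL and 0% = DMSO alone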
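Evaluation: % reporter activation, DMSO baseline versus tunicamycin full activation; System: CHO-CHOP luciferase reporter cell line; Input: 500 cells/well; Incubation: 6 h compound treatment, 37 °C; Measured by: Steady-Glo luciferase luminescence; Dosing: one dose, 10 µM in 0.5% DMSO; Buffer or medium: F12 medium, 10% FBS; Benchmarks: positive tunicamycin 10 µg/mL, negative DMSO alone.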
* marks the source's active call; other numbers are inactive results; / = not tested or not shown.

SMILES | UPR XBP1 act | CHOP inh | UCH37 DUB inh | Fh CTSL1 inh | CHOP UPR activ
CC(C)N(C(=O)C[n+]1ccc(C=NO)cc1)C(C)C | / | / | 4 | / | /
CC(C)(C)c1cc[n+](-c2[nH]c(=O)sc2C=N/N=C(\[O-])c2cccnc2)cc1 | / | / | 21* | / | /
O=C(O)c1cc(-c2ccncc2)nc2ccc(S(=O)(=O)N3CCOCC3)cc12 | -2 | 24 | 3 | 4 | 0
CC(=O)Nc1ccc(-c2csc(NC(=O)C3CCN(S(=O)(=O)c4cccs4)CC3)n2)cc1 | / | 81* | 3 | -2 | /
CCCN(C(=O)CCCSc1nc2ccccc2[nH]1)c1c(N)n(Cc2ccccc2)c(=O)[nH]c1=O | -1 | / | -1 | 19* | -1
Cc1ccc(C(=O)N/N=C\c2cc3c(cc2Br)OCO3)s1 | 8 | 93* | / | 3 | 6
CNC(=O)CSc1nnnn1-c1cc(C)ccc1C | -1 | 24 | 0 | -4 | -1
Cc1nc(SC(C(N)=O)c2ccccc2)c(C#N)c(C)c1C (stereo not drawn) | -4 | -2 | -3 | 5 | 1
COc1ccc(C=NNC(=O)c2cc(-c3ccc(C)cc3C)nc3ccccc23)cc1COC(C)=O | / | / | -4 | / | /
CC(=NNC(=O)c1ccccc1)C(=O)O | / | / | 0 | / | /
Cc1nc(Nc2ccc(S(N)(=O)=O)cc2)sc1C(=O)Nc1ccccc1 | -3 | 12 | 21* | 2 | 0
CSc1ccccc1C(=O)NCc1ccc(F)cc1 | -1 | 16 | 3 | 32* | -2
COc1ccc(-n2c(=S)[nH]c3cc(C(=O)Nc4ccccc4OC)ccc3c2=O)cc1 | 32* | -8 | 1 | -1 | 5
CCOC(=O)c1cnc(-n2nc(C)cc2C)nc1NNc1ncc(-c2ccccc2)cn1 | 0 | 27 | 4 | 1 | -1
Cc1ccc(/C=C/C2=NN(Cc3ccccc3Cl)C(=O)CC2)cc1 | -2 | 74* | -1 | 2 | -1
Cc1cccc(N2CCc3c2nc2ccc(Br)cc2c3N)c1 | 2 | 29 | -23 | 8 | 1
O=C(Cc1ccccc1)Nc1cc(Cl)ccc1Sc1ccccc1 | -1 | 65 | 4 | 7 | 0
CCCCCCn1ccc(=N)cc1 | 0 | / | 7 | 0 | 1
Cc1ccc(S(=O)(=O)N(CC(=O)N/N=C/c2ccco2)c2cc(Cl)cc(Cl)c2)cc1 | -1 | 75* | / | -1 | 5
COc1ccc2c(c1)c(C(=O)CN1CCC3(CC1)OCCO3)c(C)n2C | -1 | 6 | 27* | 0 | -1
C=C(C)COc1ccc(-c2nc(N)ncc2Oc2ccccc2OC)c(O)c1 | 4 | 93* | 2 | 0 | 1
CCCNC(=O)CS(=O)Cc1nc(-c2cccc(OC)c2)oc1C (stereo not drawn) | -2 | -18 | 10 | -2 | 2
O=C(NCC1OCCc2ccccc21)c1ccc(NC(=O)c2ccc(Cl)cc2Cl)cc1 (stereo not drawn) | 11 | 98* | -1 | -3 | 1
CC(C)Cn1c(O)c(/C=C2\C=NN=C2c2ccccc2)sc1=S | 4 | 71* | 15 | 0 | 0
COc1ccc(CNC(=O)CC(C)=NNC(=O)c2ccccc2OC)cc1 | / | / | 0 | / | /
SMILES | UPR XBP1 act | CHOP inh | UCH37 DUB inh | Fh CTSL1 inh | CHOP UPR activ
COc1cc(C(=O)COC(=O)C2CCCCC2)cc(OC)c1OC | 2 | / | 0 | / | 1
CCCCCCNS(=O)(=O)c1ccc(Cl)s1 | -2 | 87* | 6 | 1 | -2
CN=c1scc(-c2ccccc2F)n1N=Cc1ccc(O)c(O)c1O | / | / | 3 | / | /
O=C(NN=Cc1cc(Br)ccc1O)C(=O)Nc1ccccc1OC(F)(F)C(F)F | / | / | 4 | / | /
CCOC(=O)c1ccccc1NC(=O)c1cccs1 | 2 | 92* | 0 | 1 | -1
Cc1cccc(OCCCC(=O)NC(C)C)c1 | -4 | -12 | 1 | 0 | 3
CCN(CC)C(=S)SSC(=S)N(CC)CC | -3 | 1 | 2 | 1 | 158*
